Key:
[1] = molecular target: Cathepsin B (Homo sapiens, UniProt P07858); experiment: Inhibition of human cathepsin B using Z-Arg-Arg-pNA chromogenic substrate fluorogenic substrate incubated for 30 mins
Method in brief: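 Chromogenic readout with Z-Arg-Arg-pNA at 500 μM final (0.45 × Km), followed over 30 min. Duplicate runs at five inhibitor concentrations. IC50 obtained by nonlinear regression of steady-state rates, v_s = v0/(1+[I]/IC50). Ki derived as IC50/(1+[S]/Km).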

[2] = molecular target: T1, Cathepsin S (Homo sapiens, UniProt P25774); experiment: Inhibition of human cathepsin S using Z-Phe-Arg-AMC fluorogenic substrate fluorogenic substrate incubated for 60 mins
Method in brief: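 Z-Phe-Arg-AMC substrate at 40 μM final (0.74 × Km), monitored over 60 min. Duplicate runs at five inhibitor concentrations. Steady-state rates fitted by nonlinear regression, v_s = v0/(1+[I]/IC50). Ki converted using IC50/(1+[S]/Km).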
Target sequence in this assay (P25774 whole entry): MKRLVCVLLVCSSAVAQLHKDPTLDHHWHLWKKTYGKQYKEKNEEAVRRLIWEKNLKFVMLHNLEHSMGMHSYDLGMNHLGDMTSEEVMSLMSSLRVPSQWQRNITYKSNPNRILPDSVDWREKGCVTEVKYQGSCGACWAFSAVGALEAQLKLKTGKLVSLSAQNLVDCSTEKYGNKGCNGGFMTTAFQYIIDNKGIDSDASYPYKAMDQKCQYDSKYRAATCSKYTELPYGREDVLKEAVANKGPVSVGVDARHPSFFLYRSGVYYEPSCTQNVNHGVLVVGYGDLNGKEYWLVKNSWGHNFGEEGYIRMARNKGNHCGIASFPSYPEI

[3] = molecular target: T1, Cathepsin S; experiment: Inhibition of human cathepsin S assessed as second order rate constant using Z-Phe-Arg-AMC fluorogenic substrate incubated for 60 mins
Target sequence in this assay (P25774 115-331 limits assumed): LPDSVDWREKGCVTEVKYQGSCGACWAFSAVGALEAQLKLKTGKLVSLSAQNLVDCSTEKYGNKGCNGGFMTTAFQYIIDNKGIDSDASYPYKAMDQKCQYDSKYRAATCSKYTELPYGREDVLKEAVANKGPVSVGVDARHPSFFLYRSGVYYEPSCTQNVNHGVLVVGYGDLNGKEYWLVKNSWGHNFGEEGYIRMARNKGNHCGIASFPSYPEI

[4] = molecular target: Cathepsin K (Homo sapiens) (UniProt P43235); experiment: Inhibition of human cathepsin K assessed as second order rate constant using Z-Leu-Arg-AMC fluorogenic substrate incubated for 60 mins
Sequence of Cathepsin K (Homo sapiens) (P43235 whole entry, looked up): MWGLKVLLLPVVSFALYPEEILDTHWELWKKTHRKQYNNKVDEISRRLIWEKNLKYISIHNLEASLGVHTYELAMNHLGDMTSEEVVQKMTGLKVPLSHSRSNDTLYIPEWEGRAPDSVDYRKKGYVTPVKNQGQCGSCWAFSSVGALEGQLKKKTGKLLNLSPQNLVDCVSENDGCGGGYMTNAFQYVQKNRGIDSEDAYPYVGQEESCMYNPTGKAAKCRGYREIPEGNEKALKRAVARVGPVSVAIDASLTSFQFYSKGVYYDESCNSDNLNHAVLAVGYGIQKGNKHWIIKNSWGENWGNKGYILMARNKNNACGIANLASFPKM

[5] = molecular target: Procathepsin L (Homo sapiens, UniProt P07711); experiment: Inhibition of human cathepsin L using Z-Phe-Arg-pNA chromogenic substrate fluorogenic substrate incubated for 30 mins
Sequence of Procathepsin L (P07711 whole entry): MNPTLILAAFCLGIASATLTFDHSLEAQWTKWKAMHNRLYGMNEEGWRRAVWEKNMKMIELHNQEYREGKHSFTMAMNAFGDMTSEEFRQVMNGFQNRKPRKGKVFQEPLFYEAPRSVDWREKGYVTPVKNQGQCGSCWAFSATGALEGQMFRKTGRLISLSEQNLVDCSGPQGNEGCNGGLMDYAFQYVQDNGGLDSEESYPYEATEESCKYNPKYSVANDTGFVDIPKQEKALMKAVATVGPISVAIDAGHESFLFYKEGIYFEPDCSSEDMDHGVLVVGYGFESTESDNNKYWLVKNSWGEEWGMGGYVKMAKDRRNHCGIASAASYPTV
Method in brief: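 Duplicate measurements at five inhibitor concentrations. IC50 from nonlinear regression of steady-state rates, v_s = v0/(1+[I]/IC50). Ki obtained as IC50/(1+[S]/Km).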

[6] = molecular target: T1, Cathepsin S; experiment: Inhibition of human cathepsin S assessed half life for enzyme-inhibitor complex using Z-Phe-Arg-AMC fluorogenic substrate fluorogenic substrate incubated for 60 mins
Method in brief: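 Complex half-lives calculated from koff values for cathepsin K and cathepsin S. Progress curves used fluorescence emission at 440 nm with excitation at 360 nm. First-order rate constants kobs plotted against inhibitor concentration.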
Target sequence in this assay (P25774 115-331 limits assumed): as the sequence (P25774 115-331 limits assumed) above

SMILES | Ki [1] | Ki [2] | K [3] | K [4] | Ki [5] | T1/2 [6]
CN(Cc1ccccc1)C(=O)CN(C#N)NC(=O)OC(C)(C)C | 0.459 nM | 0.176 nM | 1590 ×10³ /M/s | 28900 ×10³ /M/s | 228 nM | 
CC(C)(C)OC(=O)NN(C#N)CC(=O)N(Cc1ccccc1)Cc1ccccc1 | 0.406 nM | 0.13 nM | 2580 ×10³ /M/s | 52900 ×10³ /M/s | 185 nM | 
CC(C)(C)OC(=O)NN(C#N)CC(=O)N1CCOCC1 | 3.56 nM | 0.777 nM | 757 ×10³ /M/s | 19000 ×10³ /M/s | 573 nM | 10 min
CCCN1CCN(c2ccc(C(=O)NC3(C(=O)NCC#N)CCCCC3)cc2)CC1 [BALICATIB] | 3800 nM | 30100 nM |  |  | 3260 nM | 
CN(C(=O)OC(C)(C)C)N(C#N)CC(=O)N1CCOCC1 | 194 nM | 793 nM | 0.461 ×10³ /M/s | 4.05 ×10³ /M/s | 1690 nM | 

Source: ChEMBL document CHEMBL3352771, “3-Cyano-3-aza-β-amino Acid Derivatives as Inhibitors of Human Cysteine Cathepsins” (ACS Med Chem Lett, 2014)
